Our source for the IC50 and Activity values is ChEMBL document CHEMBL1139397, “Thiazolidinone CFTR inhibitors with improved water solubility identified by structure-activity analysis” (Bioorg Med Chem, 2008).

The structures appear in SMILES notation. Active and inactive are the calls of the source. No cut-off for these calls is given here.

One series deals with Cystic fibrosis transmembrane conductance regulator (Homo sapiens, UniProt P13569). The series can be described thus: Inhibition of human wild type CFTR expressed in rat FRT cells assessed as chloride current by short-circuit current measurements. It counts as cell-based. Summed up:
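FRT cells stably expressing human wildtype CFTR were grown on filters to >1,000 Ω·cm2. Basolateral membrane permeabilized with amphotericin B (250 μg/ml, 30 min). Apical Cl− current was measured under a gradient: basolateral 130 mM NaCl buffer, pH 7.3; apical 65 mM NaCl replaced by gluconate. Solutions at 37 °C under 95% O2/5% CO2. CFTR activated with 100 μM CPT-cAMP, then inhibitor added at increasing concentrations. IC50 fitted from concentration-inhibition data.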
On to `O=C(O)c1ccc(/C=C2\SC(=S)N(c3ccc(C(F)(F)F)cc3)C2=O)cc1`, for which the concentration for half-maximal inhibition (IC50) – broadly, the midpoint of a concentration-inhibition curve – amounted to 15 µM.
For `NCCNC(=O)c1ccc(/C=C2\SC(=S)N(c3cccc(C(F)(F)F)c3)C2=O)cc1`, the outcome was inactive.
Turning to `O=C(O)c1cc(/C=C2\SC(=S)N(c3ccc(C(F)(F)F)cc3)C2=O)ccc1O`, the 50% inhibitory concentration (IC50) worked out at 25 µM.
With `O=C1/C(=C/c2cc(O)c(O)c(O)c2)SC(=S)N1c1cccc(C(F)(F)F)c1`, the IC50 is 11 µM.
`COc1cc(Br)ccc1/C=C1\SC(=S)N(c2cccc(C(F)(F)F)c2)C1=O`: the outcome was inactive.
`CC(=O)OCOC(=O)c1ccc(/C=C2\SC(=S)N(c3cccc(C(F)(F)F)c3)C2=O)cc1`: the outcome was inactive.
Still for that read-out and setting: next, `O=C(O)c1cc(Nc2nnc(-c3cccc(C(F)(F)F)c3)s2)ccc1O`: “inactive”.
`O=C(O)c1ccc(SC2CC(=O)N(c3cccc(C(F)(F)F)c3)C2=O)cc1` (stereo unspecified): the 50% inhibitory concentration (IC50) is 7 µM.
Take `NC(=O)c1ccc(/C=C2\SC(=S)N(c3cccc(C(F)(F)F)c3)C2=O)cc1`: the outcome was inactive.
As for `O=C(O)c1ccccc1/C=C1\SC(=S)N(c2ccc(C(F)(F)F)cc2)C1=O`, the IC50 was 20 µM.
For `O=C(O)c1ccc(NC2=C(Cl)C(=O)N(c3cccc(C(F)(F)F)c3)C2=O)cc1`, the IC50 amounted to 36 µM.
As to `O=C(O)c1ccc(Nc2nnc(-c3cccc(C(F)(F)F)c3)s2)cc1`, the result was inactive.
Consider `O=C(O)c1cccc(/C=C2\SC(=S)N(c3ccc(F)c(C(F)(F)F)c3)C2=O)c1`, for which the half-inhibitory concentration (IC50) came out at 5 µM.
Same read-out and setting: with `O=C1/C(=C/c2ccc(S(=O)(=O)O)cc2)SC(=S)N1c1cccc(C(F)(F)F)c1` the figure was 29 µM.
Same read-out and setting: with `O=C(O)c1cccc(/C=C2\SC(=S)N(c3ccc(C(F)(F)F)cc3)C2=O)c1` the figure was 13 µM; with `O=C1S/C(=C\c2ccc(-c3nn[nH]n3)cc2)C(=O)N1c1cccc(C(F)(F)F)c1`, 17 µM; with `O=C1/C(=C/c2ccncc2)SC(=S)N1c1cccc(C(F)(F)F)c1`, 28 µM.
Still for that read-out and setting: next, `O=C(O)c1ccccc1/C=C1\SC(=S)N(c2cccc(C(F)(F)F)c2)C1=O`: 15 µM.
As for `O=C(O)c1cccc(/C=C2\SC(=S)N(c3ccccc3C(F)(F)F)C2=O)c1`, the IC50 is 19 µM.
As to `O=C(O)c1cc(Nc2nc(-c3cccc(C(F)(F)F)c3)cs2)ccc1O`, the IC50 stood at 32 µM.
Regarding `O=C(O)c1cc(/C=C2\SC(=S)N(c3cccc(C(F)(F)F)c3)C2=O)ccc1O`, the IC50 worked out at 1.4 µM.
For `O=C(O)c1ccc(-n2cc(-c3ccc(C(F)(F)F)cc3)nn2)cc1`, the result was inactive.
The same measure, in the same setting: with `COc1ccc(/C=C2\SC(=S)N(c3cccc(C(F)(F)F)c3)C2=O)cc1` the entry was “inactive”.
Regarding `O=C(O)c1cc(/C=C2\SC(=S)N(c3ccccc3C(F)(F)F)C2=O)ccc1O`, the IC50 came to 14 µM.
In the case of `O=C1/C(=C/c2cc(Br)c(O)c(Br)c2O)SC(=S)N1c1cccc(C(F)(F)F)c1`, the half-inhibitory concentration (IC50) was found to be 8 µM.
Regarding `O=C(O)c1ccc(Nc2nc(-c3cccc(C(F)(F)F)c3)cs2)cc1`, the IC50 is 28 µM.
In the case of `O=C1/C(=C/c2ccc(O)c(O)c2O)SC(=S)N1c1cccc(C(F)(F)F)c1`, the IC50 was 28 µM.
Still for that read-out and setting: with `O=C(O)c1ccc(NC(=S)C2SC(=S)N(c3cccc(C(F)(F)F)c3)C2=O)cc1` (stereo unspecified) the figure was 9 µM.
Regarding `O=C(O)c1ccc(/C=C2\SC(=S)N(c3ccc(F)c(C(F)(F)F)c3)C2=O)cc1`, the IC50 was 1.5 µM.
Same read-out and setting: next, `O=C(O)c1ccc(CC2SC(=S)N(c3cccc(C(F)(F)F)c3)C2=O)cc1` (stereo unspecified): 27 µM.
Turning to `CCOC(=O)c1ccc(/C=C2\SC(=S)N(c3cccc(C(F)(F)F)c3)C2=O)cc1`, the result was inactive.
Turning to `O=C1/C(=C/c2ccc(S(=O)(=O)O)cc2S(=O)(=O)O)SC(=S)N1c1cccc(C(F)(F)F)c1`, the half-maximal inhibitory concentration (IC50) worked out at 50 µM.
Same read-out and setting: with `O=C(O)c1ccc(/C=C2\SC(=S)N(c3ccccc3C(F)(F)F)C2=O)cc1` the figure was 12 µM; with `O=C(O)c1ccc(/C=C2\SC(=S)N(c3ccc(Cl)c(C(F)(F)F)c3)C2=O)cc1`, 15 µM; with `O=C1/C(=C/c2ccc(O)cc2)SC(=S)N1c1cccc(C(F)(F)F)c1`, 24 µM.
Still for that read-out and setting: with `O=C1C(C(=S)Nc2ccc(S(=O)(=O)O)o2)SC(=S)N1c1cccc(C(F)(F)F)c1` (stereo unspecified) the figure was 27 µM.
For the compound `O=C(O)c1ccc(/C=C2\SC(=S)N(Cc3cccc(C(F)(F)F)c3)C2=O)cc1`, the outcome was inactive.
On to `O=C(O)c1ccc(/C=C2\SC(=S)N(c3cc(C(F)(F)F)cc(C(F)(F)F)c3)C2=O)cc1`, for which the IC50 came out at 14 µM.
In the case of `COc1c(Br)cc(/C=C2\SC(=S)N(c3cccc(C(F)(F)F)c3)C2=O)c(O)c1Br`, the result was inactive.
Same read-out and setting: next, `O=C(NCCO)c1ccc(/C=C2\SC(=S)N(c3cccc(C(F)(F)F)c3)C2=O)cc1`: “inactive”.
Take `O=C(O)c1cccc(/C=C2\SC(=S)N(c3cccc(C(F)(F)F)c3)C2=O)c1`: the IC50 was found to be 1.5 µM.
In the case of `Cc1cccc(N2C(=O)/C(=C/c3ccc(C(=O)O)cc3)SC2=S)c1C`, the IC50 stood at 7 µM.
On the same count and under the same terms, next, `O=C(O)COc1cccc(/C=C2\SC(=S)N(c3cccc(C(F)(F)F)c3)C2=O)c1`: 30 µM.
As for `O=C(O)c1ccccc1/C=C1\SC(=S)N(c2ccccc2C(F)(F)F)C1=O`, the IC50 is 18 µM.
Still for that read-out and setting: next, `Cc1cccc(N2C(=O)/C(=C/c3ccc(C(=O)O)cc3)SC2=S)c1`: 5 µM; `O=C(O)c1ccc(/C=C2\SC(=S)N(c3cc(C(F)(F)F)ccc3Cl)C2=O)cc1`: 20 µM; `O=C1/C(=C/c2cc(Br)c(O)c(Br)c2)SC(=S)N1c1cccc(C(F)(F)F)c1`: 7 µM.
As for `O=C(O)c1ccc(-n2cc(-c3cccc(C(F)(F)F)c3)nn2)cc1`, the result was inactive.
Take `O=C1/C(=C/c2ccc(O)c(O)c2)SC(=S)N1c1cccc(C(F)(F)F)c1`: the result was inactive.

Tested on in another series: not listed separately
The series can be described thus: Cytotoxicity against rat FRT cells assessed as cell viability at 50 uM after 48 hrs by crystal violet staining. The class given is cell-based. Summed up: (§1)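 Confluent FRT monolayers exposed to compound for 2 days. Cells were then washed three times, fixed for 30 min and stained with 0.5% crystal violet for 10 min. Dye was extracted in Sorenson's buffer (0.1 M sodium citrate, 50% ethanol, pH 4.2) and read at 650 nm. Percent staining was taken from 8 replicate wells relative to cell-free blanks and vehicle-treated cells.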
With `O=C(O)c1ccc(/C=C2\SC(=O)N(c3cccc(C(F)(F)F)c3)C2=O)cc1`, the Activity is 91%.
Turning to `Cc1c(N2C(=O)/C(=C/c3ccc(C(=O)O)cc3)SC2=S)cccc1C(F)(F)F`, the Activity is given as 72%.
For `O=C1/C(=C/c2ccc(-c3nn[nH]n3)cc2)SC(=S)N1c1cccc(C(F)(F)F)c1`, the Activity is 73%.

Tested on in another series: not listed separately
The series can be described thus: Cytotoxicity against rat FRT cells assessed as cell viability at 20 uM after 48 hrs by crystal violet staining. It counts as cell-based. Summed up:
as §1
Take `O=C(O)c1ccc(/C=C2\SC(=S)N(c3cccc(C(F)(F)F)c3)C2=O)cc1`: the Activity is recorded as 86%.
Consider `O=C(O)c1ccc(/C=C2\SC(=O)N(c3cccc(C(F)(F)F)c3)C2=O)cc1`, for which the Activity is on record as 93%.
The same measure, in the same setting: next, `Cc1c(N2C(=O)/C(=C/c3ccc(C(=O)O)cc3)SC2=S)cccc1C(F)(F)F`: 89%; `O=C1/C(=C/c2ccc(-c3nn[nH]n3)cc2)SC(=S)N1c1cccc(C(F)(F)F)c1`: 87%.
